Reference: ChEMBL document CHEMBL2311339, “Identification of GZD824 as an orally bioavailable inhibitor that targets phosphorylated and nonphosphorylated breakpoint cluster region-Abelson (Bcr-Abl) kinase and overcomes clinically acquired mutation-induced resistance against imatinib” (J Med Chem, 2013)
Active and inactive are the calls of the source. The calls are words filed in the database; no cut-off is given here.

Tests used:
BaF3 [1] = assay: Antitumor activity against mouse BA/F3 cells expressing BCR-ABL T315I mutant allografted in SCID mouse assessed as suppression of cell proliferation at 5 to 20 mg/kg/day, po qd for 10 days relative to untreated vehicle; assay type: functional, organism-based
How it was run: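 Ba/F3 Bcr-Abl T315I cells stably carrying firefly luciferase, in saline, were injected i.v. into SCID nude mice (2 × 10^6 cells/0.1 mL). Imaging began 5−7 days later: i.p. D-luciferin, halothane anaesthesia, images after 5 min. Mice were randomised by signal and dosed by oral gavage once daily for 10 days (5, 10, 20 mg/kg/day; imatinib 100 mg/kg; vehicle). Luminescence was quantified; survival by Kaplan−Meier with log-rank test.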

BaF3 [2] = assay: Antitumor activity against mouse BA/F3 cells expressing BCR-ABL E255K mutant allografted in po dosed SCID mouse assessed as reduction of hepatosplenomegaly administered qd for 14 days; assay type: functional, organism-based
BaF3 [3] = assay: Antitumor activity against mouse BA/F3 cells expressing BCR-ABL T315I mutant allografted in po dosed SCID mouse assessed as reduction of hepatosplenomegaly administered qd for 14 days; assay type: functional, organism-based
Mus musculus = assay: Toxicity in human K562 cells xenografted mouse assessed as body weight loss relative to vehicle-treated control; assay type: organism-based; conditions: in vivo
How it was run: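 K562 cells (2.5 × 10^7 cells/mL in normal saline, 0.2 mL) were injected subcutaneously into the right flank. Mice were randomized once mean tumor volume reached 100−200 mm3, n = 10 per group. Dosing was by oral gavage once daily for 14 days in 1% DMSO/22.5% Cremophor/7.5% ethanol/69% saline. Tumor volume (L × W²/2) and body weight were measured every 2 days; unpaired t test versus vehicle.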

K562 = assay: Antitumor activity against human K562 cells xenografted in po dosed mouse assessed as inhibition of tumor growth administered qd for 14 days; assay type: functional, organism-based
How it was run: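 K562 cells suspended in normal saline (2.5 × 10^7 cells/mL), 0.2 mL injected subcutaneously into the right flank. Mice were randomised once mean tumour volume reached 100−200 mm3. Oral gavage once daily for 14 days, in 1% DMSO/22.5% Cremophor/7.5% ethanol/69% saline. Tumour volume (L × W²/2) and body weight taken every 2 days; recurrence followed 20 days after dosing stopped. n = 10/group; unpaired t test versus vehicle.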

[4] = Plasma concentration in rat after 12 hrs; assay type: ADME
How it was run: (§1)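 Bismesylate salt given to rats as a single iv dose of 5 mg/kg or a single oral dose of 25 mg/kg. Plasma drug levels were followed over time to derive the PK parameters. The 12 h and 24 h plasma levels come from the oral 25 mg/kg dose.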

Rattus norvegicus = assay: Volume of distribution at steady state in rat at 25 mg/kg, po; assay type: ADME, organism-based; design: dose 25 mg/kg, route oral; conditions: in vivo
How it was run: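 Test compound given to rats as its bismesylate salt in a single dose, 5 mg/kg iv or 25 mg/kg by mouth. Plasma drug levels were monitored after dosing, and PK parameters including Vss were reported per route.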

[5] = Clearance in rat at 25 mg/kg, po; assay type: ADME, organism-based; design: dose 25 mg/kg, route oral; conditions: in vivo; how it was run: as §1
[6] = Tmax in rat at 25 mg/kg, po; assay type: ADME, organism-based; design: dose 25 mg/kg, route oral; conditions: in vivo; how it was run: as §1
[7] = Clearance in rat at 5 mg/kg, iv; assay type: ADME, organism-based; design: dose 5 mg/kg, route intravenous; conditions: in vivo; how it was run: as §1
[8] = Mean residence time in rat at 5 mg/kg, iv; assay type: ADME, organism-based; design: dose 5 mg/kg, route intravenous; conditions: in vivo; how it was run: as §1
[9] = Apparent permeability from basolateral to apical side in human Caco2 cells by LC-MS/MS analysis; assay type: ADME, cell-based; conditions: Caco-2
[10] = Apparent permeability from apical to basolateral side in human Caco2 cells by LC-MS/MS analysis; assay type: ADME, cell-based; conditions: Caco-2
Cytochrome P450 2C19 = Cytochrome P450 2C19 (Homo sapiens, UniProt P33261); assay: Inhibition of human recombinant CYP2C19 after 30 mins; assay type: ADME
Cytochrome P450 2C19, sequence (P33261 whole entry): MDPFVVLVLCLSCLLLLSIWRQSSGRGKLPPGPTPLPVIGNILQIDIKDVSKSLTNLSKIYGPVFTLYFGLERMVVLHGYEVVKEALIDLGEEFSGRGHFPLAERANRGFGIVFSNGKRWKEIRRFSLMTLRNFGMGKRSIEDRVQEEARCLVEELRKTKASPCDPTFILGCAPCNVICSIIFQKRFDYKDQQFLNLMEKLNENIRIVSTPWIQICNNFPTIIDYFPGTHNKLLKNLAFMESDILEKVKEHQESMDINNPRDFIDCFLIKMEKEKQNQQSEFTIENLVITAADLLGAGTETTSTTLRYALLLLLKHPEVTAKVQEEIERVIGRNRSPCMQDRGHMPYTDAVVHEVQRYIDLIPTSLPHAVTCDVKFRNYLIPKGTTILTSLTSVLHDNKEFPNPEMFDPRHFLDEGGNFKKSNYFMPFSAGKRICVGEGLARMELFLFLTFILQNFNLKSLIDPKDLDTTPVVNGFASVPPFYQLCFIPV

Cytochrome P450 2E1 = Cytochrome P450 2E1 (Homo sapiens, UniProt P05181); assay: Inhibition of human recombinant CYP2E1 at 30 uM after 30 mins; assay type: ADME; conditions: recombinant enzyme, 0.5 h
Cytochrome P450 2E1, sequence (P05181 whole entry): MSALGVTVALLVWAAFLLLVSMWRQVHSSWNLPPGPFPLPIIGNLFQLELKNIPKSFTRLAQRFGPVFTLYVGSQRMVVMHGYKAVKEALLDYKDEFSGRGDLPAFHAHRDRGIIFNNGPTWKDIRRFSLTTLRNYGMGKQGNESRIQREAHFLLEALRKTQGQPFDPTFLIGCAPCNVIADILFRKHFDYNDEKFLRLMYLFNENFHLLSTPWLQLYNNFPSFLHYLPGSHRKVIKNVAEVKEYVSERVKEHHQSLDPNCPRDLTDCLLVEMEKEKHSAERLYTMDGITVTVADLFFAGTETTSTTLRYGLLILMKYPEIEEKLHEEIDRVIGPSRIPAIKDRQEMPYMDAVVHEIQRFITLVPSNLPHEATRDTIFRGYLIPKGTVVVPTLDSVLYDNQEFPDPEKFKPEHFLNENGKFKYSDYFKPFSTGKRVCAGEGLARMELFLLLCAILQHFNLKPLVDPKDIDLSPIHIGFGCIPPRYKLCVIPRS

MOLT-4 = assay: Cytotoxicity against human MOLT4 cells […] assessed as growth inhibition after 72 hrs by CCK-8 assay; assay type: functional, cell-based; conditions: MOLT-4, 72 h
How it was run: (§2)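 Log-phase human leukemia cells were seeded at about 3000 cells/well and treated 24 h later for 72 h. CCK-8 was then incubated with the cells for 3 h and read as OD450 − OD650. Viability was normalized to vehicle wells and cell-free blanks, and IC50 taken as the mean of three experiments.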

U-937 = assay: Cytotoxicity against human U937 cells […] assessed as growth inhibition after 72 hrs by CCK-8 assay; assay type: functional, cell-based; conditions: U-937, 72 h; how it was run: as §2
[11] = Cytotoxicity against human SUP-B15 cells expressing BCR-ABL assessed as growth inhibition after 72 hrs by CCK-8 assay; assay type: functional, cell-based; conditions: SUP-B15, 72 h; how it was run: as §2
[12] = Cytotoxicity against mouse BA/F3 cells expressing BCR-ABL F486S mutant assessed as growth inhibition after 72 hrs by CCK-8 assay; conditions: BaF3, 72 h
[13] = Cytotoxicity against mouse BA/F3 cells expressing BCR-ABL H396R mutant assessed as growth inhibition after 72 hrs by CCK-8 assay; conditions: BaF3, 72 h
[14] = Cytotoxicity against mouse BA/F3 cells expressing BCR-ABL Y253H mutant assessed as growth inhibition after 72 hrs by CCK-8 assay; conditions: BaF3, 72 h
[15] = Cytotoxicity against mouse BA/F3 cells expressing BCR-ABL L248V mutant assessed as growth inhibition after 72 hrs by CCK-8 assay; conditions: BaF3, 72 h
[16] = target: Tyrosine-protein kinase receptor Tie-1 (Homo sapiens) (UniProt P35590); assay: Binding affinity to TIE1 (unknown origin) at 10 nM after 2 hrs by FRET assay
Tyrosine-protein kinase receptor Tie-1 (Homo sapiens), sequence (P35590 whole entry): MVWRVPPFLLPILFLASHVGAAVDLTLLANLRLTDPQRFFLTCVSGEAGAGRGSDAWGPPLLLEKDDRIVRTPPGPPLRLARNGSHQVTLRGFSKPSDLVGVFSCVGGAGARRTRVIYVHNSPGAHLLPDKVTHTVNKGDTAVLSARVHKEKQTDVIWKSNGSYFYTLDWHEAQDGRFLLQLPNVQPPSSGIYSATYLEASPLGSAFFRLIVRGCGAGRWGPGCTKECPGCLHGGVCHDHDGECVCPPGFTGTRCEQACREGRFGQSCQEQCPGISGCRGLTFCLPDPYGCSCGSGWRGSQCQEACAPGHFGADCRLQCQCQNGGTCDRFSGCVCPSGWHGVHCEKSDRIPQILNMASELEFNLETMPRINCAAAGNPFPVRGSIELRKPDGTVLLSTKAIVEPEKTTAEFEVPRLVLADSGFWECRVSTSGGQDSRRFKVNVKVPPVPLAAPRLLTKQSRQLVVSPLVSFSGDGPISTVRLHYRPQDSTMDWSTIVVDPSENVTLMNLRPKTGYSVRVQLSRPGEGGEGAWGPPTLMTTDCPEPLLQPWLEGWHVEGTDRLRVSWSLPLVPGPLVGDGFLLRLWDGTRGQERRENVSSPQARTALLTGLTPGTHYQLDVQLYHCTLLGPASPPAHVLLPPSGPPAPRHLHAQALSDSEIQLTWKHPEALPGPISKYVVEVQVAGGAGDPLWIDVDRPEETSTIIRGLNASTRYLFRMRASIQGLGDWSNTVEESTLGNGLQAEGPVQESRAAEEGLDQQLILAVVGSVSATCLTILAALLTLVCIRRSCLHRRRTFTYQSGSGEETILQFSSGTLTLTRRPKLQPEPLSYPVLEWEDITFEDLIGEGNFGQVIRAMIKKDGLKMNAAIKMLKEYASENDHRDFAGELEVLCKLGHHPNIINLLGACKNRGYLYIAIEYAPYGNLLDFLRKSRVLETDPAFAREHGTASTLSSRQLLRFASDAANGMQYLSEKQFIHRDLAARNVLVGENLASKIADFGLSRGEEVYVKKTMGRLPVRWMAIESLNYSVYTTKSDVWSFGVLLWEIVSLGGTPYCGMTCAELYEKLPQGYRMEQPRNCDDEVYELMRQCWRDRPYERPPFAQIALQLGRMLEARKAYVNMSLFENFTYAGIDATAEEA

[17] = target: Proto-oncogene tyrosine-protein kinase Src (Homo sapiens) (UniProt P12931); assay: Binding affinity to SRC (unknown origin) at 10 nM after 2 hrs by FRET assay
Proto-oncogene tyrosine-protein kinase Src (Homo sapiens), sequence (P12931 2-536 limits assumed): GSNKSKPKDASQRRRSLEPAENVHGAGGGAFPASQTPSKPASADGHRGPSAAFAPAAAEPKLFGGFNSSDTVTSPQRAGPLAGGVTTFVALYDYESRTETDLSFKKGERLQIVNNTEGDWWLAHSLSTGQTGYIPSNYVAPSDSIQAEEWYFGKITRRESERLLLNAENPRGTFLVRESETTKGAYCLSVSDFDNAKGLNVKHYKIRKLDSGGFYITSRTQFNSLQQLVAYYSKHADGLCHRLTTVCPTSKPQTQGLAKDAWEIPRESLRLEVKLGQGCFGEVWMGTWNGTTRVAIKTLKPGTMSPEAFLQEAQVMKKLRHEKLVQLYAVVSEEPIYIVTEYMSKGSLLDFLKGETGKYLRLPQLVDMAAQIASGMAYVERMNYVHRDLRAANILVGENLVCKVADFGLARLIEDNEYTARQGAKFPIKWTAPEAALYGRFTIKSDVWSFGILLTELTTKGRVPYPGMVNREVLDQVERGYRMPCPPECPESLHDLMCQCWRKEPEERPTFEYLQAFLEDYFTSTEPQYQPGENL

[18] = target: Receptor-type tyrosine-protein kinase FLT3 (Homo sapiens) (UniProt P36888); assay: Binding affinity to FLT3 (unknown origin) at 10 nM after 2 hrs by FRET assay
Receptor-type tyrosine-protein kinase FLT3 (Homo sapiens), sequence (P36888 whole entry): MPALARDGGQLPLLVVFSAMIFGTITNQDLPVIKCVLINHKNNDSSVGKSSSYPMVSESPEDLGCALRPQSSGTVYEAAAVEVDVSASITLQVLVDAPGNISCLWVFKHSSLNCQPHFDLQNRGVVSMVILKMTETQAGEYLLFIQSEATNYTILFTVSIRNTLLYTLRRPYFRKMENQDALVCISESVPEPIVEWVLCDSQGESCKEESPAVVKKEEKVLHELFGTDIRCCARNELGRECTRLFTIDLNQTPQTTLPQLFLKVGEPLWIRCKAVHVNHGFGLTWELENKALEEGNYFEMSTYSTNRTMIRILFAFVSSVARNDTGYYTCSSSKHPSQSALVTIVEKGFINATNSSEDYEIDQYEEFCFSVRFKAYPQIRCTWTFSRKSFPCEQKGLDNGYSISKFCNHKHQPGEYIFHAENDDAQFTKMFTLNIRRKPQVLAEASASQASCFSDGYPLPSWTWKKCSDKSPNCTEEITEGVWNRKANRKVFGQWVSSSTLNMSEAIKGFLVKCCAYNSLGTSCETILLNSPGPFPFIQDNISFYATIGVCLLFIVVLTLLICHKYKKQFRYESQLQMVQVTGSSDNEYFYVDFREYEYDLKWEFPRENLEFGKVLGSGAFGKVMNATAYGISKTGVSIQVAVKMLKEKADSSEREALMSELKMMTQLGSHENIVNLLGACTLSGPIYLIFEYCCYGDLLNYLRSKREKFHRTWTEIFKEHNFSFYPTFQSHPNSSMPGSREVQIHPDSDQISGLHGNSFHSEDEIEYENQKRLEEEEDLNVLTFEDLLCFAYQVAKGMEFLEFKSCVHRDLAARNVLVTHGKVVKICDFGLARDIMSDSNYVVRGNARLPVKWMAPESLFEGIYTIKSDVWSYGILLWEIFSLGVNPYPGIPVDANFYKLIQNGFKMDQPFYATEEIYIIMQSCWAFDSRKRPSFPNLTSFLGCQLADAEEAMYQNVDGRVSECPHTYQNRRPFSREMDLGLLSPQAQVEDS

[19] = target: T1, Tyrosine-protein kinase ABL1 (Homo sapiens, UniProt P00519, M351T); assay: Binding affinity to phosphorylated ABL1 M351T mutant (unknown origin) after 1 hr
[20] = target: T2, Tyrosine-protein kinase ABL1 (Homo sapiens, UniProt P00519, H396P); assay: Binding affinity to non phosphorylated ABL1 H396P mutant (unknown origin) after 1 hr
[21] = target: Tyrosine-protein kinase ABL1 (Homo sapiens, UniProt P00519, Q252H); assay: Binding affinity to non phosphorylated ABL1 Q252H mutant (unknown origin) after 1 hr
[22] = target: Tyrosine-protein kinase ABL1 (Homo sapiens, UniProt P00519, T315I); assay: Binding affinity to non phosphorylated ABL1 T315I mutant (unknown origin) after 1 hr
[23] = target: T1, Tyrosine-protein kinase ABL1; assay: Inhibition of human recombinant ABL1 M351T mutant expressed in insect cells after 30 mins by FRET assay; assay type: cell-based
[24] = target: T2, Tyrosine-protein kinase ABL1; assay type: cell-based
[25] = Cytotoxicity against mouse BA/F3 cells assessed as growth inhibition after 72 hrs by CCK-8 assay; conditions: BaF3, 72 h
cells = conditions: Mus musculus, BaF3, 72 h

SMILES: Cc1ccc(C(=O)Nc2ccc(CN3CCN(C)CC3)c(C(F)(F)F)c2)cc1C#Cc1cnc2[nH]ncc2c1 [OLVEREMBATINIB]
- Activity (BaF3 [1]): Active
- Activity (BaF3 [2]): Active
- Activity (BaF3 [3]): Active
- Activity (Mus musculus): < 5%
- TGI (K562): Dose-dependent effect
- concentration at 12 h [4]: 270 nM
- Vdss (Rattus norvegicus): 53.2 L/kg
- CL/F [5]: 60 mL/min/kg
- Tmax [6]: 4 h
- clearance [7]: 28.3 mL/min/kg
- MRT [8]: 6.7 h
- Papp B→A [9]: 0.28 ×10⁻⁶ cm/s
- Papp A→B [10]: 0.32 ×10⁻⁶ cm/s
- IC50 (Cytochrome P450 2C19): 990 nM
- inhibition (INH) (Cytochrome P450 2E1): Not Active
- IC50 (MOLT-4): 26.3 nM
- IC50 (U-937): 390 nM
- IC50 [11]: 2.5 nM
- IC50 [12]: 1 nM
- IC50 [13]: 5.5 nM
- IC50 [14]: 3 nM
- IC50 [15]: 7.3 nM
- Activity [16]: inactive
- Activity [17]: inactive
- Activity [18]: inactive
- Kd [19]: 0.23 nM
- Kd [20]: 0.18 nM
- Kd [21]: 0.46 nM
- Kd [22]: 0.71 nM
- IC50 [23]: 0.29 nM
- IC50 [24]: 0.35 nM
- IC50 [25]: 170 nM
- IC50 (cells): 7.1 nM
